ChEMBL document CHEMBL4130443, “Targeting breast cancer stem cells by novel HDAC3-selective inhibitors” (Eur J Med Chem, 2017)
Activity calls are given as the source filed them. The calls are words filed in the database; no cut-off is given here.

How the values were obtained:
[1] = target: Histone deacetylase 3 (Homo sapiens) (UniProt O15379); assay: Inhibition of HDAC3 in human MDA-MB-231 cells assessed as increase in histone H3 acetylation at 0.5 to 5 uM by immunoblotting; format: cell-based
Outline: (§1)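 Monolayer cells treated in 5% FBS at graded concentrations. Lysed in SDS/EDTA/Tris pH 8.1 buffer, equal protein immunoblotted with primary antibodies 1:1000 overnight at 4°C. Detected by ECL for phospho-Akt, β-catenin and histone H3 pan/H3K9 acetylation.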

MDA-MB-231 [2] = assay: Inhibition of mammosphere formation of human MDA-MB-231 cells incubated for 7 days; conditions: MDA-MB-231, 168 h
MDA-MB-231 [3] = assay: Induction of tumor growth dela of human MDA-MB-231 cells xenografted in NOD/SCID mouse injected with cells pretreated with 5 uM compound for 48 hrs assessed as reduction in tumor volume at 100 mg/kg, po dosed via gavage once daily starting on day 2 post injection and continuing through day 26; format: functional, organism-based
Outline: (§2)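 Cells pretreated 48 h with 5 µM compound or DMSO, trypsinized and injected at 50,000 cells/0.1 ml in 50% Matrigel into the left 4th inguinal mammary fat pad of female NOD/SCID mice (N = 10 per group). Dosed 100 mg/kg by oral gavage once daily in 0.5% methylcellulose/0.1% Tween 80 in water. Caliper volume = (width² x length) x 0.52. Incidence by log-rank test, volume at day 27 by t-test.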

[4] = target: Histone deacetylase 4 (Homo sapiens) (UniProt P56524); assay: Inhibition of human HDAC4 at 1 uM using Boc-Lys(trifluoroacetyl)-AMC substrate
Sequence of Histone deacetylase 4 (Homo sapiens) (P56524 whole entry, canonical isoform): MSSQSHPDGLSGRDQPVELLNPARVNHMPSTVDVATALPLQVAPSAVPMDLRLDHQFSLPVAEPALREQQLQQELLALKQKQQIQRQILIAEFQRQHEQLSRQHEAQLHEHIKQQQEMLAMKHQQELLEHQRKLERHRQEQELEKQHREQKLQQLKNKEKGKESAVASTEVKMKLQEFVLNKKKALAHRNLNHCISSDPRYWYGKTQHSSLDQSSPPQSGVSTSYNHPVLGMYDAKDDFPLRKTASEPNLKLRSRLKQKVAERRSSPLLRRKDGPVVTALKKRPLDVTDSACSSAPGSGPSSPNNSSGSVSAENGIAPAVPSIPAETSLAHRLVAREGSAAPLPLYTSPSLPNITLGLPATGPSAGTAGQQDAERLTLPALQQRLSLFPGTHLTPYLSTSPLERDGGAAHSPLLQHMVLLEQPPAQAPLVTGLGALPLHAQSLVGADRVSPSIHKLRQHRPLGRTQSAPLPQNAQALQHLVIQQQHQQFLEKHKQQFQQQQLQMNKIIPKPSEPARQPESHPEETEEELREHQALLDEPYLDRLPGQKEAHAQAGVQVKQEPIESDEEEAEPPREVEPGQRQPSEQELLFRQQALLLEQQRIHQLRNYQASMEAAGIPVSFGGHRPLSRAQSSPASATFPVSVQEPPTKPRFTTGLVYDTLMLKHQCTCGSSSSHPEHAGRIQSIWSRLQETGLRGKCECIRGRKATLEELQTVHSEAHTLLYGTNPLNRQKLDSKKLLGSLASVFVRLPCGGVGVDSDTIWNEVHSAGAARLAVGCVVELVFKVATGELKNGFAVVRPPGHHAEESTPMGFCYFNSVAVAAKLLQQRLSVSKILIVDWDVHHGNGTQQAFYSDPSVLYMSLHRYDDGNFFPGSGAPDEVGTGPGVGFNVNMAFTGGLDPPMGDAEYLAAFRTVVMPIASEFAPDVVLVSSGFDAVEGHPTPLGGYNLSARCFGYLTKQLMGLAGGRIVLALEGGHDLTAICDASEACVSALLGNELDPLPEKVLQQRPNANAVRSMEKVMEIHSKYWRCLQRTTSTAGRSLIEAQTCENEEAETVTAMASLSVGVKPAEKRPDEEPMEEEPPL
Outline: (§3)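 Isoform profiling run by a commercial vendor with compounds at 1 µM. Values are percent inhibition, each the average of two determinations.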

MDA-MB-231 [5] = assay: Inhibition of cancer stem cell subpopulation of human MDA-MB-231 cells assessed as CD44+/CD24low subpopulation level at 0.1 to 5 uM by flow cytometry; format: functional, cell-based
Outline: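 Cells exposed to DMSO or compound at graded concentrations, then harvested and washed in stain buffer. Stained with FITC- or phycoerythrin-conjugated anti-CD44 and anti-CD24 for 30 min on ice in the dark, resuspended in PBS, and CD44+/CD24low fraction read by flow cytometry.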

MDA-MB-231 [6] = assay: Effect on beta-catenin mRNA expression in human MDA-MB-231 cells at 0.5 to 5 uM by RT-PCR method; format: cell-based; conditions: mda-mb-231, 5 µM
Outline: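 Monolayer cells treated at graded concentrations. Total RNA isolated with TRIzol. β-catenin mRNA assessed by RT-PCR with β-actin as reference.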

MDA-MB-231 [7] = assay: Inhibition of tumorogenicity of human MDA-MB-231 cells xenografted in NOD/SCID mouse injected with cells pretreated with 5 uM compound for 48 hrs assessed as reduction in tumor incidence at 100 mg/kg, po dosed via gavage once daily starting on day 2 post injection and continuing through day 12; format: functional, organism-based; outline: as §2
[8] = target: T1, Protein deacetylase HDAC6 (Homo sapiens) (UniProt Q9UBN7); assay: Inhibition of human HDAC6 at 1 uM using p53 (379 to 382 residues) derived fluorogenic peptide RHKKAc; outline: as §3
T1 sequence (whole entry): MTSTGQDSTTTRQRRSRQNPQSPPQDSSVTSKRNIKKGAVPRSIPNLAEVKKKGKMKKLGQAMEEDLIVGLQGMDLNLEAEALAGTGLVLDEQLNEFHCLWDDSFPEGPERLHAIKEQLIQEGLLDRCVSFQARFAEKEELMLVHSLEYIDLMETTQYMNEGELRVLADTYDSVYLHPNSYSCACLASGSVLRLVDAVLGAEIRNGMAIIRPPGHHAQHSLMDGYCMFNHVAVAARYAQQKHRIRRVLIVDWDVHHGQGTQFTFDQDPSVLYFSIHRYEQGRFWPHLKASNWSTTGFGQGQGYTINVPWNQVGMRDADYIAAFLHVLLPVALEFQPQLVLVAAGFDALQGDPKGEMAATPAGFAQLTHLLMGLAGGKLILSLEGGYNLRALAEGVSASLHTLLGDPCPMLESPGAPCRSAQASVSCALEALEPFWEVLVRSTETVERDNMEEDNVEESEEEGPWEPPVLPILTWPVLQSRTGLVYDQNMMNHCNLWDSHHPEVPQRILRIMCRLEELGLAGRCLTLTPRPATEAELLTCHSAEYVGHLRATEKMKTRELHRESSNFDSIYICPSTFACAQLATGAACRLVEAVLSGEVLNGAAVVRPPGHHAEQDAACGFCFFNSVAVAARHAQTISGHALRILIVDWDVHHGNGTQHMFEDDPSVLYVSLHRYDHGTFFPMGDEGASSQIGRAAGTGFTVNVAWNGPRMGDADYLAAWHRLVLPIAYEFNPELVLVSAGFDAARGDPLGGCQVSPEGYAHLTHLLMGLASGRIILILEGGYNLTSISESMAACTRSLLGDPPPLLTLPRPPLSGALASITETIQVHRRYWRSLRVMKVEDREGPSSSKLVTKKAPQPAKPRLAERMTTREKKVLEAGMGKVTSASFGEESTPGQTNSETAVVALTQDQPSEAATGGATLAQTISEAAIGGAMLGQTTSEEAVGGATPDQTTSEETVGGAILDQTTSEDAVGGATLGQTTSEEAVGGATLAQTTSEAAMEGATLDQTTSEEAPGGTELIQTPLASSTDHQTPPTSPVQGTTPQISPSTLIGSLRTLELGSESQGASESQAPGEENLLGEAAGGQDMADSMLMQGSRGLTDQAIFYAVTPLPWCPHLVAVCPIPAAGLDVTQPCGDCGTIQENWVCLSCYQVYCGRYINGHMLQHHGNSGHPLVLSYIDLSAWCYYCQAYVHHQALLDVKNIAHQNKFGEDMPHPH

[9] = target: Histone deacetylase 3 (Homo sapiens) (UniProt O15379); assay: Inhibition of HDAC3 in human MDA-MB-231 cells assessed as reduction in Akt phosphorylation at 0.5 to 5 uM by immunoblotting; format: cell-based; outline: as §1
MDA-MB-231 [10] = assay: Cytotoxicity in human MDA-MB-231 cells assessed as reduction in cell viability incubated for 24 to 72 hrs by MTT assay; format: functional, cell-based
Outline: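 MDA-MB-231 seeded 5,000 cells/well with 10% FBS, left overnight, then exposed to agents in 5% FBS for 24, 48 and 72 h. MTT added for 1 h, dye dissolved in DMSO, absorbance at 560 nm. Viability given as percent of the matching vehicle-treated control. N = 6.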

[11] = target: Histone deacetylase 3 (Homo sapiens) (UniProt O15379); assay: Inhibition of HDAC3 in human MDA-MB-231 cells assessed as reduction in beta-catenin expression at 0.5 to 5 uM by immunoblotting; format: cell-based; outline: as §1
MDA-MB-231 [12] = assay: Growth inhibition of human MDA-MB-231 cells incubated for 48 to 72 hrs by crystal violet staining based assay; format: functional, cell-based
Outline: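 Cells plated at 5000/well and left overnight, then treated in 5% FBS for 24, 48 and 72 h. Washed with PBS, stained 20 min with 0.5% crystal violet in 20% methanol, stain solubilized in 2% SDS, absorbance read at 550. Growth inhibition calculated as (1-Nt/Nc) x 100 against vehicle wells. N = 6.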

Histone deacetylase 2 = Histone deacetylase 2 (Homo sapiens, UniProt Q92769); assay: Inhibition of human HDAC2 at 1 uM using p53 (379 to 382 residues) derived fluorogenic peptide RHKKAc; outline: as §3
Sequence of Histone deacetylase 2 (Q92769 whole entry, the tested form may be a part): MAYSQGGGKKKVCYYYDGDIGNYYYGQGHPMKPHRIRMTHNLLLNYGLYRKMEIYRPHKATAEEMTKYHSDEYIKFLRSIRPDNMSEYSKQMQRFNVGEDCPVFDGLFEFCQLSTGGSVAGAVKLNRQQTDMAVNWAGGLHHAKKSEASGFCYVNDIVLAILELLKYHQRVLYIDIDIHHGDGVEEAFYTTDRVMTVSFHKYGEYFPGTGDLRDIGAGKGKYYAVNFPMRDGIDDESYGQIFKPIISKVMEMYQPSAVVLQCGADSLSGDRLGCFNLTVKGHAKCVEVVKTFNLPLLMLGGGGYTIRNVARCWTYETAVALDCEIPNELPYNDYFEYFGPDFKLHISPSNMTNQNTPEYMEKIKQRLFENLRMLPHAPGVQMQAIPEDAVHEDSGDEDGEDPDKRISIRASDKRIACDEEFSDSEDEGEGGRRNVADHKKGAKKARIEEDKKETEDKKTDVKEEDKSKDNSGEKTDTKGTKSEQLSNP

Sequence of Histone deacetylase 3 (Homo sapiens) (O15379 whole entry): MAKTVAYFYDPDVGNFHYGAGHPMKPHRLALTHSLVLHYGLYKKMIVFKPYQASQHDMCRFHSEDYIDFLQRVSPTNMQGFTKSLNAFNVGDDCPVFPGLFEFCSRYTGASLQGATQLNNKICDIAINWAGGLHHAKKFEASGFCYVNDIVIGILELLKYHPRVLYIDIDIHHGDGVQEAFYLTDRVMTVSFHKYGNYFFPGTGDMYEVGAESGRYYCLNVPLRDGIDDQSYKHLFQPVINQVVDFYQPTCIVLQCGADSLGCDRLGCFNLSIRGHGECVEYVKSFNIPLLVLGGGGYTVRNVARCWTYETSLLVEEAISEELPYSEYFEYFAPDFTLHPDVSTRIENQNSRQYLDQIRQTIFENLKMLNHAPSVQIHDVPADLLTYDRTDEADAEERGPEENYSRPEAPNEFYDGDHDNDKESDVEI

- inhibition [1]: Dose-dependent effect
- IC50 (MDA-MB-231 [2]): 0.5 to 1 µM
- inhibition [4]: 0%
- inhibition [8]: 4%
- inhibition [9]: Dose-dependent effect
- inhibition [11]: Dose-dependent effect
- IC50 (MDA-MB-231 [12]): ≥ 10 µM
- inhibition (Histone deacetylase 2): 5%
SMILES: CC(C)(C(=O)Nc1ccc(C(=O)Nc2ccc(F)cc2N)cc1)c1ccccc1
- Activity (MDA-MB-231 [3]): Active
- inhibition (MDA-MB-231 [5]): Dose-dependent effect
- Activity (MDA-MB-231 [6]): Non-Toxic
- inhibition (MDA-MB-231 [7]): Active
- IC50 (MDA-MB-231 [10]): ≥ 10 µM
